Laboratory results as given in ChEMBL document CHEMBL1141423, “Antimicrobial ambiguines from the cyanobacterium Fischerella sp. collected in Israel” (2007).
Values after ≈ are worked out from the molar mass of the structure shown.

Legend:
Type in all cases: functional
Escherichia coli = assay: Antibacterial activity against Escherichia coli ESS K12
In short: (§1)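 Broth-based antibacterial test run in LB broth, with puramycin as the reference agent.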

[1] = Antibacterial activity against Staphylococcus albus; in short: as §1
Bacillus subtilis = assay: Antibacterial activity against Bacillus subtilis; in short: as §1
Saccharomyces cerevisiae = assay: Antifungal activity against Saccharomyces cerevisiae
In short: (§2)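 Yeasts were tested in YPD broth, with amphotericin B as the reference antifungal.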

Candida albicans = assay: Antifungal activity against Candida albicans ATCC 90028; in short: as §2

SMILES	MIC (Escherichia coli) [µg/mL]	MIC [1] [µg/mL]	MIC (Bacillus subtilis) [µg/mL]	MIC (Saccharomyces cerevisiae) [µg/mL]	MIC (Candida albicans) [µg/mL]
[C-]#[N+][C@@H]1[C@@H]2c3c(C(C)(C)C=C)[nH]c4cccc(c34)C(C)(C)[C@H]2CC[C@]1(C)C=C	10 (≈ 26.8 µM)	0.625 (≈ 1.68 µM)	1.25 (≈ 3.36 µM)	5 (≈ 13.4 µM)	6.25 (≈ 16.8 µM)
C=C[C@@]1(C)CC[C@@H]2C(C)(C)c3cccc4[nH]c5c(c34)[C@@]2(O)[C@]1(C#N)[C@H]1O[C@H]1C5(C)C [AMBIGUINE I ISONITRILE]	2.5 (≈ 6.21 µM)	0.078 (≈ 0.194 µM)	0.312 (≈ 0.775 µM)	0.312 (≈ 0.775 µM)	0.39 (≈ 0.969 µM)
C[C@@H]1[C@H](O)[C@@H](C)/C=C/C=C/C=C/C=C/C=C/C=C/C=C/[C@H](O[C@@H]2O[C@H](C)[C@@H](O)[C@H](N)[C@@H]2O)C[C@@H]2O[C@](O)(C[C@@H](O)C[C@@H](O)[C@H](O)CC[C@@H](O)C[C@@H](O)CC(=O)O[C@H]1C)C[C@H](O)[C@H]2C(=O)O [AMPHOTERICIN B]					1.56 (≈ 1.69 µM)

Further lines, results first:

MIC (Escherichia coli) [µg/mL]	MIC [1] [µg/mL]	MIC (Bacillus subtilis) [µg/mL]	MIC (Saccharomyces cerevisiae) [µg/mL]	MIC (Candida albicans) [µg/mL]	SMILES
			0.312 (≈ 0.662 µM)		COc1ccc(C[C@H](N)C(=O)N[C@H]2[C@@H](O)[C@H](n3cnc4c(N(C)C)ncnc43)O[C@@H]2CO)cc1 [PUROMYCIN]
0.312 (≈ 0.536 µM)	0.156 (≈ 0.268 µM)	2.5 (≈ 4.3 µM)			CN[C@@H]1[C@H](O[C@H]2[C@H](O[C@H]3[C@H](O)[C@@H](O)[C@H](N=C(N)N)[C@@H](O)[C@@H]3N=C(N)N)O[C@@H](C)[C@]2(O)C=O)O[C@@H](CO)[C@H](O)[C@H]1O [STREPTOMYCIN]
